# Measured values: ChEMBL document CHEMBL4138104, “Indole carboxylic acid esters of melampomagnolide B are potent anticancer agents against both hematological and solid tumor cells” (Eur J Med Chem, 2017)
# Assays:
# ACHN = experiment: Growth inhibition of human ACHN cells incubated for 48 hrs by sulforhodamine B assay; format: functional
# In short: (§1)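 NCI-60 screen. Compounds were dosed at five concentrations spanning 10^-4 to 10^-8 M for 48 h at 37 °C. Cells were TCA-fixed, stained with 0.4% SRB and read at 515 nm against time-zero and vehicle controls. GI50 is the concentration giving a 50% reduction in net protein increase.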
# OVCAR-3 = experiment: Growth inhibition of human OVCAR3 cells incubated for 48 hrs by sulforhodamine B assay; format: functional; conditions: OVCAR-3, 48 h; in short: as §1
# IGROV-1 = experiment: Growth inhibition of human IGROV1 cells incubated for 48 hrs by sulforhodamine B assay; format: functional; conditions: IGROV-1, 48 h; in short: as §1
# MDA-MB-231 = experiment: Growth inhibition of human MDA-MB-231/ATCC cells incubated for 48 hrs by sulforhodamine B assay; format: functional; conditions: MDA-MB-231, 48 h; in short: as §1
# SNB-75 = experiment: Growth inhibition of human SNB75 cells incubated for 48 hrs by sulforhodamine B assay; format: functional; conditions: SNB-75, 48 h
# In short: (§2)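 NCI-60 screen run at NCI. Cells grown in RPMI medium with 5% FBS and 2 mM L-glutamine, plated at 5,000–40,000 cells/well, and preincubated 24 h at 37 °C. Time-zero plates were TCA-fixed. Compounds came from DMSO stocks and were tested at five concentrations from 10^-4 to 10^-8 M for 48 h. Cells were then TCA-fixed, stained with 0.4% SRB, and OD read at 515 nm. GI50 is the concentration giving a 50% reduction in net protein increase versus control.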
# PC-3 = experiment: Growth inhibition of human PC3 cells incubated for 48 hrs by sulforhodamine B assay; format: functional; conditions: PC-3, 48 h; in short: as §1
# SK-MEL-2 = experiment: Growth inhibition of human SK-MEL-2 cells incubated for 48 hrs by sulforhodamine B assay; format: functional; conditions: SK-MEL-2, 48 h; in short: as §1
# T47D = experiment: Growth inhibition of human T47D cells incubated for 48 hrs by sulforhodamine B assay; format: functional; in short: as §2
# TK-10 = experiment: Growth inhibition of human TK10 cells incubated for 48 hrs by sulforhodamine B assay; format: functional; conditions: TK-10, 48 h; in short: as §2
# HCC 2998 = experiment: Growth inhibition of human HCC2998 cells incubated for 48 hrs by sulforhodamine B assay; format: functional; conditions: HCC 2998, 48 h; in short: as §1
# SK-MEL-5 = experiment: Growth inhibition of human SK-MEL-5 cells incubated for 48 hrs by sulforhodamine B assay; format: functional; conditions: SK-MEL-5, 48 h; in short: as §1
# OVCAR-4 = experiment: Growth inhibition of human OVCAR4 cells incubated for 48 hrs by sulforhodamine B assay; format: functional; conditions: OVCAR-4, 48 h; in short: as §1
# BT-549 = experiment: Growth inhibition of human BT549 cells incubated for 48 hrs by sulforhodamine B assay; format: functional; conditions: BT-549, 48 h; in short: as §1
# 786-0 = experiment: Growth inhibition of human 786-0 cells incubated for 48 hrs by sulforhodamine B assay; format: functional; conditions: 786-0, 48 h; in short: as §1
# MDA-MB-468 = experiment: Growth inhibition of human MDA-MB-468 cells incubated for 48 hrs by sulforhodamine B assay; format: functional; conditions: MDA-MB-468, 48 h; in short: as §1
# DU-145 = experiment: Growth inhibition of human DU145 cells incubated for 48 hrs by sulforhodamine B assay; format: functional; conditions: DU-145, 48 h; in short: as §1
# SR = experiment: Growth inhibition of human SR cells incubated for 48 hrs by sulforhodamine B assay; format: functional; in short: as §2
# COLO 205 = experiment: Growth inhibition of human COLO205 cells incubated for 48 hrs by sulforhodamine B assay; format: functional; conditions: COLO 205, 48 h; in short: as §1
# Hs-578T = experiment: Growth inhibition of human Hs 578T cells incubated for 48 hrs by sulforhodamine B assay; format: functional; in short: as §1
# M14 = experiment: Growth inhibition of human M14 cells incubated for 48 hrs by sulforhodamine B assay; format: functional; conditions: M14, 48 h; in short: as §1
# [1] = Potency index, ratio of melampomagnolide-B EC50 to compound EC50 for human M9-ENL1 cells; format: functional
# In short: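 M9-ENL1 AML cells, derived by MLL-ENL transduction of human blood cells, were plated at 10^6 cells/mL in alpha-MEM with 5% human plasma, 20% FBS, SCF, IL-3, IL-7 and FLT3 ligand. Exposure was 24 h. Non-apoptotic (Annexin V/7-AAD double-negative) fraction was normalized to vehicle, in triplicate, to give EC50. PTL and MMB were run as reference controls.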
# EKVX = experiment: Growth inhibition of human EKVX cells incubated for 48 hrs by sulforhodamine B assay; format: functional; in short: as §1
# HOP-62 = experiment: Growth inhibition of human HOP62 cells incubated for 48 hrs by sulforhodamine B assay; format: functional; conditions: HOP-62, 48 h; in short: as §1
# MDA-MB-435 = experiment: Growth inhibition of human MDA-MB-435 cells incubated for 48 hrs by sulforhodamine B assay; format: functional; conditions: MDA-MB-435, 48 h; in short: as §1
# CAKI-1 = experiment: Growth inhibition of human Caki1 cells incubated for 48 hrs by sulforhodamine B assay; format: functional; conditions: CAKI-1, 48 h; in short: as §1
# [2] = Induction of apoptosis in AML02 cells isolated from acute myelogenous leukemia patient after 24 hrs by annexin V/7-AAD/propidium iodide staining-based flow cytometric method; format: functional, cell-based; conditions: Homo sapiens
# In short: (§3)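 Primary AML specimens from consenting patients were Ficoll-separated and some were cryopreserved. Cells were held 1 h in serum-free IMDM with 20% BIT 9500, LDL and beta-mercaptoethanol before drug. Drugs were diluted from DMSO stock into PBS, final DMSO ≤0.5%. Dosing was 0.5–10 μM for 24 h. Annexin V/7-AAD flow cytometry scored double-negative (non-apoptotic) cells, normalized to vehicle, in triplicate, and EC50 came from dose-response curves.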
# [3] = Induction of apoptosis in AML04 cells isolated from acute myelogenous leukemia patient after 24 hrs by annexin V/7-AAD/propidium iodide staining-based flow cytometric method; format: functional, cell-based; conditions: Homo sapiens; in short: as §3
# [4] = Induction of apoptosis in AML01 cells isolated from acute myelogenous leukemia patient after 24 hrs by annexin V/7-AAD/propidium iodide staining-based flow cytometric method; format: functional, cell-based; conditions: Homo sapiens, AML01, 24 h; in short: as §3
# [5] = Induction of apoptosis in AML03 cells isolated from acute myelogenous leukemia patient after 24 hrs by annexin V/7-AAD/propidium iodide staining-based flow cytometric method; format: functional, cell-based; conditions: Homo sapiens; in short: as §3
Structure (SMILES),GI50 (OVCAR-3) [nM],GI50 (IGROV-1) [nM],GI50 (MDA-MB-231) [nM],GI50 (SNB-75) [nM],GI50 (PC-3) [nM],GI50 (SK-MEL-2) [nM],GI50 (T47D) [nM],GI50 (TK-10) [nM],GI50 (HCC 2998) [nM],GI50 (SK-MEL-5) [nM],GI50 (OVCAR-4) [nM],GI50 (786-0) [nM],GI50 (MDA-MB-468) [nM],GI50 (COLO 205) [nM],GI50 (Hs-578T) [nM],GI50 (M14) [nM],Ratio IC50 [1],GI50 (EKVX) [nM],GI50 (HOP-62) [nM],GI50 (MDA-MB-435) [nM],further results
C=C1C(=O)O[C@@H]2[C@H]3O[C@]3(C)CC/C=C(/COC(=O)c3cc4ccccc4o3)CC[C@@H]12,480,1390,1640,1340,1760,1770,1350,3010,2470,1520,1560,1810,1500,1550,2910,1430,2 - 20,2020,2480,1430,GI50 (ACHN): 1440 nM; GI50 (BT-549): 1480 nM; GI50 (DU-145): 1180 nM; GI50 (SR): 1150 nM
C=C1C(=O)O[C@@H]2[C@H]3O[C@]3(C)CC/C=C(/COC(=O)c3cc4cc(F)ccc4[nH]3)CC[C@@H]12,1200,1440,1590,11100,1700,1950,1560,1830,2020,1850,1670,1780,1860,1640,2950,1890,2 - 20,1580,2920,1500,GI50 (ACHN): 1460 nM; GI50 (CAKI-1): 1200 nM; GI50 (DU-145): 1670 nM; GI50 (SR): 2030 nM
C=C1C(=O)O[C@@H]2[C@H]3O[C@]3(C)CC/C=C(/COC(=O)c3cn(C)c4ccccc34)CC[C@@H]12,380,690,1050,1090,1470,1380,1190,1100,1810,1420,1140,1460,440,1240,2390,1410,2 - 20,960,1810,1350,GI50 (ACHN): 820 nM; GI50 (BT-549): 510 nM; GI50 (DU-145): 1010 nM; GI50 (SR): 340 nM
C=C1C(=O)O[C@@H]2[C@H]3O[C@]3(C)CC/C=C(/COC(=O)c3cc4cc(OC)ccc4[nH]3)CC[C@@H]12,930,1480,1580,–,1830,1600,1300,1280,1540,1740,1630,1270,1130,1180,3090,1270,2 - 20,1500,1640,620,GI50 (ACHN): 810 nM; EC50 [2]: 3300 nM; EC50 [3]: 3300 nM; EC50 [4]: 3000 nM; GI50 (BT-549): 1060 nM; GI50 (CAKI-1): 1710 nM; EC50 [5]: 2200 nM; GI50 (DU-145): 1030 nM
C=C1C(=O)O[C@@H]2C3O[C@]3(C)CC/C=C(\C)CC[C@@H]12 (stereo partly specified),17400,21100,–,48400,–,–,–,–,24100,–,21500,–,–,–,–,–,–,17300,49000,–,EC50 [2]: 6300 nM; EC50 [3]: 13000 nM; EC50 [4]: 5200 nM; GI50 (CAKI-1): 9350 nM; EC50 [5]: 1900 nM
C=C1C(=O)O[C@@H]2[C@H]3O[C@]3(C)CC/C=C(/COC(=O)CCCc3c[nH]c4ccccc34)CC[C@@H]12,1530,1630,1780,12600,1920,1960,2170,1640,1790,1740,1660,1600,1760,1860,3190,1660,2 - 20,2020,6540,1730,GI50 (BT-549): 1370 nM; GI50 (DU-145): 1670 nM; GI50 (SR): 1730 nM
C=C1C(=O)O[C@@H]2[C@H]3O[C@]3(C)CC/C=C(/COC(=O)c3cc4cc(Cl)ccc4[nH]3)CC[C@@H]12,1250,1380,1320,570,2420,1730,1340,1750,1400,1910,1330,1510,1890,1720,2250,1470,2 - 20,1400,2220,1240,GI50 (ACHN): 1350 nM; GI50 (BT-549): 1310 nM; GI50 (CAKI-1): 1190 nM; GI50 (SR): 770 nM
C=C1C(=O)O[C@@H]2[C@H]3O[C@]3(C)CC/C=C(/COC(=O)c3cc4ccccc4s3)CC[C@@H]12,440,1760,1970,3520,1830,1750,1470,1550,1750,1750,2080,1520,1630,1710,2890,1750,2 - 20,1690,1810,1330,GI50 (ACHN): 1500 nM; GI50 (CAKI-1): 1460 nM; GI50 (DU-145): 1050 nM; GI50 (SR): 520 nM
C=C1C(=O)O[C@@H]2[C@H]3O[C@]3(C)CC/C=C(/COC(=O)c3c[nH]c4ccccc34)CC[C@@H]12,200,250,190,200,380,230,400,280,320,200,250,320,190,240,610,220,2 - 20,310,820,240,GI50 (ACHN): 210 nM; GI50 (BT-549): 170 nM; GI50 (DU-145): 380 nM; GI50 (SR): 280 nM
